This is an account of results in ChEMBL document CHEMBL1124343 (J Med Chem, 1989).

In the first assay the target is T1, Adrenergic receptor alpha-1 (Rattus norvegicus, UniProt P15823+P23944+P43140).
T1 sequence (P15823 whole entry): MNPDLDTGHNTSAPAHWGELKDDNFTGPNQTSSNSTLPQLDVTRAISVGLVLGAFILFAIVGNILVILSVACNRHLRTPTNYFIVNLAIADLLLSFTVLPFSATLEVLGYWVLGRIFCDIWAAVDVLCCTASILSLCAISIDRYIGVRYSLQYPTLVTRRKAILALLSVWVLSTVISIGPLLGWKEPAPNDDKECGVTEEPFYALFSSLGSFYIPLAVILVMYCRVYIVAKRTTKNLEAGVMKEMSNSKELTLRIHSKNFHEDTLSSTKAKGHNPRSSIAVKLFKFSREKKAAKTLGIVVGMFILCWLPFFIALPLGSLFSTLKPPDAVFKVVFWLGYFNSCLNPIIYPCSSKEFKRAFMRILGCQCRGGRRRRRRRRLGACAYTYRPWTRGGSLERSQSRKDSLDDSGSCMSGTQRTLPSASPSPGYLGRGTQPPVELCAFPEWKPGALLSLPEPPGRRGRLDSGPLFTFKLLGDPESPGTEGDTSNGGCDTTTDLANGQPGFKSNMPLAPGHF
T1 sequence (P23944 whole entry): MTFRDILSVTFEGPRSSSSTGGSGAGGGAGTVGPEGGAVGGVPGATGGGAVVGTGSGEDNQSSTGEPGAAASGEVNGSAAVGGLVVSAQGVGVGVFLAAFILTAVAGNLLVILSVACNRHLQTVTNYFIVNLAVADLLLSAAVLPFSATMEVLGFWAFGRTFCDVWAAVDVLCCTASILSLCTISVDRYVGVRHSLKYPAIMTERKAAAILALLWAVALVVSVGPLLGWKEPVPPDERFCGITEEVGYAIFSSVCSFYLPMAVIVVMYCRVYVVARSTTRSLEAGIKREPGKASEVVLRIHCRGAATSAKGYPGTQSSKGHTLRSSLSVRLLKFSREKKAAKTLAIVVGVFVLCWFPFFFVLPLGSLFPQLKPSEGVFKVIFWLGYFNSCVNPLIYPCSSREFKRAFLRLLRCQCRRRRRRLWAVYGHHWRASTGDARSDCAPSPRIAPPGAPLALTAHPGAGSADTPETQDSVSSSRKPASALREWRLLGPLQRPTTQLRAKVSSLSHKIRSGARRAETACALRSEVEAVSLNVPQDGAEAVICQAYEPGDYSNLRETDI
T1 sequence (P43140 whole entry): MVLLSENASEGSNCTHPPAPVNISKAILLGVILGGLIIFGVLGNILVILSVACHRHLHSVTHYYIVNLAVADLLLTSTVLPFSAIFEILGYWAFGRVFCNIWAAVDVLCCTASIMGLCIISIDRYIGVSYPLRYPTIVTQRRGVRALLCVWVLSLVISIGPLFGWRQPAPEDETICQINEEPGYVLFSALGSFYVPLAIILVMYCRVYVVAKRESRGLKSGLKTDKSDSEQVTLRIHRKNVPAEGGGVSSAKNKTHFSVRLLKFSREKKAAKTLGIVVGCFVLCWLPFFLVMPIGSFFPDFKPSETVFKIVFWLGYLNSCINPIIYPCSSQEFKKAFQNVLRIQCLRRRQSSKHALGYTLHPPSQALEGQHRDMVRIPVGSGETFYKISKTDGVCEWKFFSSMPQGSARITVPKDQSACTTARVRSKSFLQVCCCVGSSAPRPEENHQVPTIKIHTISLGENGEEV
Description: Displacement of [3H]prazosin binding to Alpha-1 adrenergic receptor sites on rat cerebral cortical membranes at 100 nM concentration. The assay is classed as cell membranes, Membrane.
Settings: not given
Background: In a radioligand displacement assay an active substance lowers the binding of a labelled ligand.
For `COC(=O)/C=C/C(=O)Nc1ccc(/C=C/C(=O)N2CCN(c3nc(N)c4cc(OC)c(OC)cc4n3)CC2)cc1`, the “-Log IC50” value is listed as 7.53.
Same read-out and setting: then `COc1cc2nc(N3CCN(C(=O)/C=C/c4ccc(N=C=S)cc4)CC3)nc(N)c2cc1OC`, with 6.99; and `C/C=C/C=C/C(=O)N1CCN(c2nc(N)c3cc(OC)c(OC)cc3n2)CC1`, with 8.36.
The same measure, in the same setting: in the case of `COC(=O)/C=C/C(=O)Nc1ccc(CCCCC(=O)N2CCN(c3nc(N)c4cc(OC)c(OC)cc4n3)CC2)cc1` it was 8.35.
As to `COc1cc2nc(N3CCN(C(=O)/C=C/c4ccccc4)CC3)nc(N)c2cc1OC`, the “-Log IC50” value is recorded as 9.16.
The same measure, in the same setting: in the case of `COc1cc2nc(N3CCN(C(=O)/C=C/c4ccc(F)cc4)CC3)nc(N)c2cc1OC` it was 7.64; in that of `COc1cc2nc(N3CCN(C(=O)/C=C/c4ccc(NC(=O)CBr)cc4)CC3)nc(N)c2cc1OC`, 7.17.
On the same count and under the same terms, then `COc1cc2nc(N3CCN(C(=O)/C(F)=C/c4ccccc4)CC3)nc(N)c2cc1OC`, with 7.4; and `COc1ccc(/C=C/C(=O)N2CCN(c3nc(N)c4cc(OC)c(OC)cc4n3)CC2)cc1`, with 8.47.

The target of a further assay is T1, Adrenergic receptor alpha-1. The experiment in a line: Compound is evaluated for its ability to compete with [3H]prazosin for binding to Alpha-1 adrenergic receptor sites on rat cerebral cortical membranes at 10 nM concentration.
Settings: not given
Regarding `COc1cc2nc(N3CCN(C(=O)C4=CC5C=CC4CC5)CC3)nc(N)c2cc1OC` (stereo unspecified), the “-Log IC50” value is recorded as 8.12.
Consider `COc1cc2nc(N3CCN(C(=O)C4CC5C=CC4C5)CC3)nc(N)c2cc1OC` (stereo unspecified), for which the “-Log IC50” value was 8.8.

Another assay deals with Adrenergic receptor alpha-1 (Rattus norvegicus) (UniProt P15823+P23944+P43140). The experiment in a line: Irreversible action of compound towards Alpha-1 adrenergic receptor on rat cerebral cortical membranes was determined at 1000 nM concentration. The assay is classed as cell membranes. Particulars: Membrane. In a few lines: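 Cortical membranes in Tris/MgCl2 buffer were preincubated 1 h at 30 °C with compound or buffer alone. Isothiocyanates were run in 50 mM phosphate with 1 mM EDTA, pH 7. Membranes were diluted, kept 10 min on ice and washed by four centrifugations. […] Bmax came from Scatchard plots, at least 3 experiments.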
Turning to `COC(=O)/C=C/C=C/C(=O)N1CCN(c2nc(N)c3cc(OC)c(OC)cc3n2)CC1`, the Decrease in Bmax was found to be 0%.

A further assay deals with T1, Adrenergic receptor alpha-1. The experiment in a line: Compound is evaluated for its ability to compete with [3H]prazosin for binding to Alpha-1 adrenergic receptor sites on rat cerebral cortical membranes at 1000 nM concentration.
Settings: not given
Take `COC(=O)/C=C/C=C/C(=O)N1CCN(c2nc(N)c3cc(OC)c(OC)cc3n2)CC1`: the “-Log IC50” value was found to be 7.41.

For the next assay the target is unchanged. The experiment in a line: Compound is evaluated for its ability to compete with [3H]prazosin for binding to Alpha-1 adrenergic receptor sites on rat cerebral cortical membranes at 100 nM concentration.
Settings: not given
As to `COc1cc2nc(N3CCN(C(=O)C4OC4c4ccccc4)CC3)nc(N)c2cc1OC` (stereo unspecified), the “-Log IC50” value came to 7.88.

A further assay has the same target. Description: Binding affinity at Alpha-1 adrenergic receptor sites on rat cerebral cortical membranes by [3H]prazosin displacement.
Settings: not given
The gist of the method: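 Rat cortex membranes were washed and resuspended in 50 mM Tris pH 7.4 with 10 mM MgCl2, about 200–300 μg protein per tube. […] Nonspecific binding used 10 μM phentolamine. Tubes were run in duplicate, IC50 came from displacement curves, and there were 3–5 experiments or duplicate experiments.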
In the case of `COc1cc2nc(N3CCN(C(=O)C4CC4c4ccccc4)CC3)nc(N)c2cc1OC` (stereo unspecified), the “-Log IC50” value turned out to be 9.29.
On the same count and under the same terms, in the case of `COc1cc2nc(N3CCN(S(=O)(=O)c4cccs4)CC3)nc(N)c2cc1OC` it was 7.47; in that of `COc1cc2nc(N3CCN(/C(S)=N/C4CCCCC4)CC3)nc(N)c2cc1OC`, 8.27.
Still for that read-out and setting: in the case of `COc1cc2nc(N3CCN(C(=O)COc4ccccc4)CC3)nc(N)c2cc1OC` it was 7.9.
Same read-out and setting: then `COc1cc2nc(N3CCN(C(=O)CCc4ccccc4)CC3)nc(N)c2cc1OC`, with 8.47.
For `COc1cc2nc(N3CCN(C(=O)c4ccc(N=C=S)c(I)c4)CC3)nc(N)c2cc1OC`, the “-Log IC50” value worked out at 7.29.
On the same count and under the same terms, then `COc1cc2nc(N3CCN(C(=O)/C=C/c4cccc(F)c4)CC3)nc(N)c2cc1OC`, with 7.68; and `COc1cc2nc(N3CCN(S(=O)(=O)c4ccc(C)cc4)CC3)nc(N)c2cc1OC`, with 7.94; and `COc1cc2nc(N3CCN(/C(S)=N/c4ccc(N=[N+]=[N-])cc4)CC3)nc(N)c2cc1OC`, with 7.7.
As for `COc1cc2nc(N3CCN(/C(S)=N/c4ccccc4)CC3)nc(N)c2cc1OC`, the “-Log IC50” value was 11.16.
On to `COc1cc2nc(N3CCN(C(=O)/C=C/c4ccc(Cl)cc4)CC3)nc(N)c2cc1OC`, for which the “-Log IC50” value is recorded as 7.9.
The same measure, in the same setting: in the case of `COc1cc2nc(N3CCN(C(=O)Nc4ccccc4)CC3)nc(N)c2cc1OC` it was 7.56; in that of `COc1cc2nc(N3CCN(/C(S)=N/c4ccc(NC(=S)N5CC5)cc4)CC3)nc(N)c2cc1OC`, 7.01; in that of `COc1cc2nc(N3CCN(C(=O)c4cccc(CCl)c4)CC3)nc(N)c2cc1OC`, 7.93.
Still for that read-out and setting: then `COc1cc2nc(N3CCN(C(=O)/C=C/C(=O)c4ccccc4)CC3)nc(N)c2cc1OC`, with 7.06; and `COc1cc2nc(N3CCN(C(=O)/C=C/c4ccc(Br)cc4)CC3)nc(N)c2cc1OC`, with 7.1.
On the same count and under the same terms, in the case of `COc1cc2nc(N3CCN(C(=O)c4ccc5ccccc5c4)CC3)nc(N)c2cc1OC` it was 7.31.
